Results reported in paper PMC9476207 (ACS Omega, 2022).

What was measured:
Assay in all cases: NCI-60 single-dose antiproliferative screen
Type in all cases: cell-based
SK-MEL-2 = settings: Homo sapiens, SK-MEL-2, 48 h, read-out: growth percent
Method in brief: (§1)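 Cells grown in RPMI 1640 with 5% FBS and 2 mM L-glutamine, plated and held 24 h at 37 °C; time-zero plates TCA-fixed. DMSO stocks were diluted in gentamicin-containing medium to a final 10^-5 M, with a DMSO-only control. Exposure 48 h, 5% CO2. Adherent cells TCA-fixed 1 h at 4 °C, stained with 0.4% SRB, solubilised in 10 mM Trizma base, read at 515 nm. Growth percent derived from ODtzero, ODtest and ODctrl.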

NCI/ADR-RES = settings: Homo sapiens, 48 h, read-out: growth percent
Method in brief: (§2)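 NCI-60 protocol. Lines were grown in RPMI 1640 with 5% FBS and 2 mM L-glutamine, plated and incubated 24 h at 37 °C; time-zero plates were TCA-fixed. The test compound was dissolved in DMSO, diluted in medium with 50 μg/mL gentamicin and given once at a final 10^-5 M (DMSO control) for 48 h. Cells were fixed with cold TCA (1 h, 4 °C) and stained with 0.4% SRB in 1% acetic acid for 10 min. Dye was dissolved in 10 mM Trizma base and read at 515 nm. Growth percent was calculated from time-zero, test and control ODs.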

SR = settings: Homo sapiens, 48 h, read-out: growth percent
Method in brief: as §1

K-562 = settings: Homo sapiens, K562, 48 h, read-out: growth percent
Method in brief: as §2

SF-295 = settings: Homo sapiens, SF-295, 48 h, read-out: growth percent
Method in brief: as §2

NCI-H322M = settings: Homo sapiens, 48 h, read-out: growth percent
Method in brief: as §2

SN12C = settings: Homo sapiens, 48 h, read-out: growth percent
Method in brief: as §1

MCF-7 = settings: Homo sapiens, MCF7, 48 h, read-out: growth percent
Method in brief: as §2

T-47D = settings: Homo sapiens, T47D, 48 h, read-out: growth percent
Method in brief: as §1

NCI-H23 = settings: Homo sapiens, NCI-H23, 48 h, read-out: growth percent
Method in brief: as §2

OVCAR-5 = settings: Homo sapiens, OVCAR-5, 48 h, read-out: growth percent
Method in brief: as §2

MDA-MB-231 ATCC = settings: Homo sapiens, MDA-MB-231, 48 h, read-out: growth percent
Method in brief: as §2

MDA-MB-435 = settings: Homo sapiens, MDA-MB-435, 48 h, read-out: growth percent
Method in brief: as §2

HOP-92 = settings: Homo sapiens, HOP-92, 48 h, read-out: growth percent
Method in brief: as §2

SW-620 = settings: Homo sapiens, SW-620, 48 h, read-out: growth percent
Method in brief: as §1

UACC-62 = settings: Homo sapiens, UACC-62, 48 h, read-out: growth percent
Method in brief: as §1

SK-MEL-28 = settings: Homo sapiens, SK-MEL-28, 48 h, read-out: growth percent
Method in brief: as §1

SK-MEL-5 = settings: Homo sapiens, SK-MEL-5, 48 h, read-out: growth percent
Method in brief: as §1

U251 = settings: Homo sapiens, U-251, 48 h, read-out: growth percent
Method in brief: as §1

HT29 = settings: Homo sapiens, HT-29, 48 h, read-out: growth percent
Method in brief: as §2

RPMI-8226 = settings: Homo sapiens, RPMI-8226, 48 h, read-out: growth percent
Method in brief: as §2

HS 578T = settings: Homo sapiens, 48 h, read-out: growth percent
Method in brief: as §2

SF-268 = settings: Homo sapiens, SF-268, 48 h, read-out: growth percent
Method in brief: as §2

UACC-257 = settings: Homo sapiens, UACC-257, 48 h, read-out: growth percent
Method in brief: as §1

NCI-H522 = settings: Homo sapiens, NCI-H522, 48 h, read-out: growth percent
Method in brief: as §2

RXF 393 = settings: Homo sapiens, RXF 393, 48 h, read-out: growth percent
Method in brief: as §2

MALME-3M = settings: Homo sapiens, 48 h, read-out: growth percent
Method in brief: as §2

KM12 = settings: Homo sapiens, KM12, 48 h, read-out: growth percent
Method in brief: as §2

CAKI-1 = settings: Homo sapiens, CAKI-1, 48 h, read-out: growth percent
Method in brief: as §2

LOX IMVI = settings: Homo sapiens, 48 h, read-out: growth percent
Method in brief: as §2

CCRF-CEM = settings: Homo sapiens, 48 h, read-out: growth percent
Method in brief: as §2

SF-539 = settings: Homo sapiens, SF-539, 48 h, read-out: growth percent
Method in brief: as §1

786-0 = settings: Homo sapiens, 786-0, 48 h, read-out: growth percent
Method in brief: as §2

SNB-75 = settings: Homo sapiens, SNB-75, 48 h, read-out: growth percent
Method in brief: as §1

DU-145 = settings: Homo sapiens, DU-145, 48 h, read-out: growth percent
Method in brief: as §2

BT-549 = settings: Homo sapiens, BT-549, 48 h, read-out: growth percent
Method in brief: as §2

SK-OV-3 = settings: Homo sapiens, SK-OV-3, 48 h, read-out: growth percent
Method in brief: as §1

Compound `COc1cc(CNC(=O)CCCC/C=C/C(C)C)ccc1OCc1cn(-c2ccc(F)cc2)nn1` [14h, (E)-N-(4-((1-(4-Fluorophenyl)-1H-1,2,3-triazol-4-yl)methoxy)-3-methoxybenzyl)-8-methylnon-6-enamide] has an activity at 10 µM (SK-MEL-2) of 111%, an activity at 10 µM (NCI/ADR-RES) of 70.6% and an activity at 10 µM (SR) of 76.7%. The activity at 10 µM (K-562) was 68.7%, the activity at 10 µM (SF-295) was 90.5% and the activity at 10 µM (NCI-H322M) was 91.8%. The activity at 10 µM (SN12C) was 82.4%, the activity at 10 µM (MCF-7) was 89.3% and the activity at 10 µM (T-47D) was 73.8%. It also gave an activity at 10 µM (NCI-H23) of 81.4%, an activity at 10 µM (OVCAR-5) of 97.6% and an activity at 10 µM (MDA-MB-231 ATCC) of 69.1%. It also gave an activity at 10 µM (MDA-MB-435) of 98.8%, an activity at 10 µM (HOP-92) of 66.2% and an activity at 10 µM (SW-620) of 91%. It also gave an activity at 10 µM (UACC-62) of 71.9%, an activity at 10 µM (SK-MEL-28) of 102% and an activity at 10 µM (SK-MEL-5) of 83.7%. It also gave an activity at 10 µM (U251) of 83.9%, an activity at 10 µM (HT29) of 106% and an activity at 10 µM (RPMI-8226) of 68.4%. The activity at 10 µM (HS 578T) was 77.7%, the activity at 10 µM (SF-268) was 87.2% and the activity at 10 µM (UACC-257) was 90.2%. The activity at 10 µM (NCI-H522) was 70.2%, the activity at 10 µM (RXF 393) was 95.3% and the activity at 10 µM (MALME-3M) was 103%. For the same compound, the activity at 10 µM (KM12) was 94.5%, the activity at 10 µM (CAKI-1) was 88.4% and the activity at 10 µM (LOX IMVI) was 84.2%. The activity at 10 µM (CCRF-CEM) was 79.7%, the activity at 10 µM (SF-539) was 92.2% and the activity at 10 µM (786-0) was 83.7%. For the same compound, the activity at 10 µM (SNB-75) was 83.5%, the activity at 10 µM (DU-145) was 96.1% and the activity at 10 µM (BT-549) was 91%. For the same compound, the activity at 10 µM (SK-OV-3) was 86.4%.
`COc1cc(CNC(=O)CCCC/C=C/C(C)C)ccc1OCc1cn(-c2ccc(Cl)c(Cl)c2)nn1` [14d, (E)-N-(4-((1-(3,4-Dichlorophenyl)-1H-1,2,3-triazol-4-yl)methoxy)-3-methoxybenzyl)-8-methylnon-6-enamide] was tested, and the activity at 10 µM (SK-MEL-2) was 108%, the activity at 10 µM (NCI/ADR-RES) was 91.1% and the activity at 10 µM (SR) was 78.9%. It also gave an activity at 10 µM (K-562) of 77.1%, an activity at 10 µM (SF-295) of 94.6% and an activity at 10 µM (NCI-H322M) of 93.2%. The activity at 10 µM (SN12C) was 113%, the activity at 10 µM (MCF-7) was 95.3% and the activity at 10 µM (T-47D) was 87%. The activity at 10 µM (NCI-H23) was 93.2%, the activity at 10 µM (OVCAR-5) was 102% and the activity at 10 µM (MDA-MB-231 ATCC) was 87.3%. The activity at 10 µM (MDA-MB-435) was 94.2%, the activity at 10 µM (HOP-92) was 78.7% and the activity at 10 µM (SW-620) was 96.1%. For the same compound, the activity at 10 µM (UACC-62) was 75.6%, the activity at 10 µM (SK-MEL-28) was 104% and the activity at 10 µM (SK-MEL-5) was 81.6%. The activity at 10 µM (U251) was 91.9%, the activity at 10 µM (HT29) was 99.4% and the activity at 10 µM (RPMI-8226) was 78.1%. For the same compound, the activity at 10 µM (HS 578T) was 84%, the activity at 10 µM (SF-268) was 93.3% and the activity at 10 µM (UACC-257) was 89.2%. It also gave an activity at 10 µM (NCI-H522) of 69.3%, an activity at 10 µM (RXF 393) of 101% and an activity at 10 µM (MALME-3M) of 105%. It also gave an activity at 10 µM (KM12) of 100%, an activity at 10 µM (CAKI-1) of 58.3% and an activity at 10 µM (LOX IMVI) of 87%. For the same compound, the activity at 10 µM (CCRF-CEM) was 84.7%, the activity at 10 µM (SF-539) was 96.1% and the activity at 10 µM (786-0) was 96.3%. The activity at 10 µM (SNB-75) was 79.1%, the activity at 10 µM (DU-145) was 86.5% and the activity at 10 µM (BT-549) was 91.8%. It also gave an activity at 10 µM (SK-OV-3) of 97.2%.
`COc1cc(CNC(=O)C[C@H](C)CCC=C(C)C)ccc1OCc1cn(-c2ccc(Cl)cc2)nn1` [18b, (R)-N-(4-((1-(4-Chlorophenyl)-1H-1,2,3-triazol-4-yl)methoxy)-3-methoxybenzyl)-3,7-dimethyloct-6-enamide] showed an activity at 10 µM (SK-MEL-2) of 83.6%, an activity at 10 µM (NCI/ADR-RES) of 48% and an activity at 10 µM (SR) of 65.8%. For the same compound, the activity at 10 µM (K-562) was 53.5%, the activity at 10 µM (SF-295) was 55.5% and the activity at 10 µM (NCI-H322M) was 83.5%. For the same compound, the activity at 10 µM (SN12C) was 67.7%, the activity at 10 µM (MCF-7) was 51.6% and the activity at 10 µM (T-47D) was 52.5%. It also gave an activity at 10 µM (NCI-H23) of 64.9%, an activity at 10 µM (OVCAR-5) of 80.7% and an activity at 10 µM (MDA-MB-231 ATCC) of 59.6%. The activity at 10 µM (MDA-MB-435) was 84.9%, the activity at 10 µM (HOP-92) was 53% and the activity at 10 µM (SW-620) was 76.8%. It also gave an activity at 10 µM (UACC-62) of 65.7%, an activity at 10 µM (SK-MEL-28) of 87% and an activity at 10 µM (SK-MEL-5) of 62.8%. For the same compound, the activity at 10 µM (U251) was 57.7%, the activity at 10 µM (HT29) was 79.6% and the activity at 10 µM (RPMI-8226) was 75.3%. It also gave an activity at 10 µM (HS 578T) of 71.4%, an activity at 10 µM (SF-268) of 95.4% and an activity at 10 µM (UACC-257) of 85.5%. It also gave an activity at 10 µM (NCI-H522) of 62.9%, an activity at 10 µM (RXF 393) of 56.1% and an activity at 10 µM (MALME-3M) of 68.3%. It also gave an activity at 10 µM (KM12) of 87.7%, an activity at 10 µM (CAKI-1) of 45.9% and an activity at 10 µM (LOX IMVI) of 59.7%. For the same compound, the activity at 10 µM (CCRF-CEM) was 92.9%, the activity at 10 µM (SF-539) was 67.7% and the activity at 10 µM (786-0) was 84.3%. For the same compound, the activity at 10 µM (SNB-75) was 41.6%, the activity at 10 µM (DU-145) was 82.8% and the activity at 10 µM (BT-549) was 87.4%. For the same compound, the activity at 10 µM (SK-OV-3) was 72.1%.
